Laboratory results as given in ChEMBL document CHEMBL5715960, “Epigenetic Co-Deregulation of EZH2/TET1 is a Senescence-Countering, Actionable Vulnerability in Triple-Negative Breast Cancer” (Theranostics, 2019).
Activity calls are given as the source filed them.

Legend:
MDA-MB-231 [1] = experiment: Induction of apoptosis in human MDA-MB-231 cells assessed as increase in accumulation of cells at G1 phase in presence of adriamycin by BrdU/PI-based cell cycle analysis; type: functional
Outline: (§1)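 Cell cycle by BrdU/PI staining and flow cytometry, giving G1, S and G2 fractions. Cells received 0.005 µg/ml adriamycin with or without 2 µM GSK343, or DMSO. Mean ± SD.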

MCF7 [2] = experiment: Effect on human MCF7 cells assessed as increase in TET2 transcription by qRT-PCR analysis; type: functional, cell-based
Outline: (§2)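 qRT-PCR of TET1, TET2 and TET3 transcripts in breast cancer cells exposed to GSK343 (2 µM unless otherwise indicated), shown relative to DMSO-treated cells. Mean ± SD, triplicate unless stated.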

MDA-MB-231 [3] = experiment: Downregulation of EZH2 protein expression in human MDA-MB-231 cells at 2 uM for 2 days by immunoblot analysis; type: functional, cell-based; conditions: time 2.0 day
MDA-MB-231 [4] = experiment: Effect on human MDA-MB-231 cells assessed as apoptotic phenotype by measuring increase in PUMA expression level at 2 uM in presence of adriamycin by immunoblot analysis; type: functional, cell-based
Outline: (§3)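 Immunoblot of cell lysates after 0.05 µg/ml adriamycin alone, with 2 µM GSK343, or DMSO. α-Tubulin and total H3 used as loading controls.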

MDA-MB-436 [5] = experiment: Antiproliferative activity in human MDA-MB-436 cells expressing vector assessed as increase in SA-beta-gal positive cells by SA-beta-gal staining analysis (reference value: 10.3+/-3.7%); type: functional
MDA-MB-436 [6] = experiment: Upregulation of […] signalling in human MDA-MB-436 cells at 2 uM for 2 days by immunoblot analysis; type: functional, cell-based; conditions: time 2.0 day
MDA-MB-436 [7] = experiment: Induction of apoptosis in human MDA-MB-436 cells assessed as increase in accumulation of cells at G1 phase in presence of adriamycin by BrdU/PI-based cell cycle analysis; type: functional; outline: as §1
MDA-MB-361 = experiment: Cytotoxicity against human MDA-MB-361 cells at 0.5 to 2 uM for 2 days by Guava viacount assay; type: toxicity, cell-based; conditions: mda-mb-361, 48 h, dose 0.5-2 µM, time 2 day
Outline: (§4)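 Cells plated at 2 × 10^4 (24-well) or 1 × 10^5 (12-well), exposed to a range of GSK343 concentrations for 2 days against DMSO solvent control; cell number and viability read by Guava ViaCount flow cytometry, relative to DMSO. Triplicate; mean ± SD.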

MDA-MB-436 [8] = experiment: Effect on human MDA-MB-436 cells assessed as increase in TET1 transcription by qRT-PCR analysis; type: functional, cell-based; outline: as §2
MDA-MB-436 [9] = experiment: Downregulation of EZH2 transcription in human MDA-MB-436 cells at 2 uM for 2 days by immunoblot analysis; type: functional, cell-based; conditions: time 2.0 day
MCF7 [10] = experiment: Upregulation of TP53 gene in human MCF7 cells at 2 uM by qRT-PCR analysis; type: functional, cell-based
Outline: (§5)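 Relative transcript levels measured by qRT-PCR in cells treated with 2 µM inhibitor, normalised to DMSO-treated control cells. Triplicate experiments unless stated otherwise; mean ± SD reported; unpaired two-tailed Student's t-test at p < 0.05.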

MDA-MB-231 [11] = experiment: Effect on human MDA-MB-231 cells assessed as increase in global 5hmc level by dot analysis; type: functional, cell-based
Outline: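 Global 5hmC measured by dot blot on genomic DNA from cells given GSK343 or carrying EZH2 knock-down, with DMSO or scrambled shRNA as controls. DNA denatured in 0.1 M NaOH at 99 °C for 5 min, then neutralized with ammonium sulfate pH 7.0. 5 µg spotted, UV-crosslinked, probed with anti-5hmC for 1 h at room temperature, ECL detection, dot intensity quantified. Mean ± SD.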

MDA-MB-436 [12] = experiment: In vivo activation of p53 expression in Crl:NU-Foxn1-nu/nu mouse xenografted with human MDA-MB-436 cells at 5 mg/kg, ip in presence of adriamycin treated for 21 days; type: functional, organism-based; conditions: time 21.0 day
SK-BR-3 = experiment: Cytotoxicity against human SK-BR-3 cells at 0.5 to 2 uM for 2 days by Guava viacount assay; type: toxicity, cell-based; conditions: sk-br-3, 48 h, dose 0.5-2 µM, time 2 day; outline: as §4
MDA-MB-231 [13] = experiment: […] in human MDA-MB-231 cells xenografted in Crl:NU-Foxn1-nu/nu mouse […] administered at 5 mg/kg, ip in presence of adriamycin treated for 21 days by SA-beta-gal staining analysis; type: functional, organism-based; conditions: time 21.0 day
Outline: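 SA-β-gal staining of xenograft tumors. Twice-weekly intraperitoneal GSK343 5 mg/kg, adriamycin 1 mg/kg, the combination, or DMSO, started at a tumor volume of about 50 mm3 and continued for 21 days.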

MDA-MB-231 [14] = experiment: Downregulation of E2F1 in human MDA-MB-231 cells at 2 uM for 2 days by immunoblot analysis; type: functional, cell-based; conditions: time 2.0 day
MDA-MB-231 [15] = experiment: Upregulation of […] signalling in human MDA-MB-231 cells at 2 uM for 2 days by immunoblot analysis; type: functional, cell-based; conditions: time 2.0 day
MDA-MB-436 [16] = experiment: Upregulation of TET1 in human MDA-MB-436 cells at 2 uM for 2 days by immunoblot analysis; type: functional, cell-based; conditions: time 2.0 day
BT-474 [17] = experiment: Antiproliferative activity against human BT-474 cells assessed as increase in global H3K9me3 expression level by immunoblot analysis; type: toxicity, cell-based
Outline: (§6)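 Cells exposed to GSK343 at 2 µM (standard level unless stated otherwise), lysed and immunoblotted; α-tubulin and total H3 as loading controls.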

MDA-MB-436 [18] = experiment: Antiproliferative activity in human MDA-MB-436 cells assessed as increase in C12FDG based fluorescent SA-beta-gal positive cells at 2 uM in presence of adriamycin by FACS analysis; type: functional, cell-based
Outline: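 Cells given 0.005 µg/ml adriamycin with or without 2 µM GSK343, or DMSO; SA-β-gal activity detected with C12FDG fluorescent substrate by flow cytometry, reported as percent positive cells. Mean ± SD.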

MDA-MB-231 [19] = experiment: Effect on human MDA-MB-231 cells assessed as apoptotic phenotype by measuring increase in BIM expression level at 2 uM in presence of adriamycin by immunoblot analysis; type: functional, cell-based; outline: as §3
MDA-MB-231 [20] = experiment: Antiproliferative activity against human MDA-MB-231 cells assessed as increase in global H3K9me3 expression level by immunoblot analysis; type: functional, cell-based; outline: as §6
MDA-MB-231 [21] = experiment: Effect on human MDA-MB-231 cells assessed as apoptotic phenotype by measuring increase in p53 expression level at 2 uM in presence of adriamycin by immunoblot analysis; type: functional, cell-based; outline: as §3
MDA-MB-436 [22] = experiment: Effect on human MDA-MB-436 cells expressing shTET1 assessed as increase in H3K9me3 cascade by immunoblot analysis; type: functional, cell-based
MDA-MB-436 [23] = experiment: Upregulation of TP53 gene in human MDA-MB-436 cells at 2 uM by qRT-PCR analysis; type: functional, cell-based; outline: as §5
BT-474 [24] = experiment: Cytotoxicity against human BT-474 cells assessed as increase in cell death at 10 uM for 2 days by Guava viacount assay; type: toxicity, cell-based; conditions: bt-474, 48 h, time 2 day; outline: as §4
MCF7 [25] = experiment: Induction of cell cycle arrest in human MCF7 cells assessed as accumulation of cells at S phase measured at 2 uM by BrdU/PI staining based flow cytometric analysis (reference value: 27.7%); type: functional
MDA-MB-231 [26] = experiment: In vivo activation of TET1 in Crl:NU-Foxn1-nu/nu mouse xenografted with human MDA-MB-231 cells at 5 mg/kg, ip in presence of adriamycin treated for 21 days; type: functional, organism-based; conditions: time 21.0 day
MCF7 [27] = experiment: Upregulation of CDKN1A gene in human MCF7 cells at 2 uM by qRT-PCR analysis; type: functional, cell-based; outline: as §5

Measured: Activity

CCCc1cc(C)[nH]c(=O)c1CNC(=O)c1cc(-c2ccnc(N3CCN(C)CC3)c2)cc2c1cnn2C(C)C
22.8%: MCF7 [25]
Non-Toxic: MDA-MB-361 | SK-BR-3 | BT-474 [17] | BT-474 [24]
46.4%: MDA-MB-436 [5]
inactive: MCF7 [2] | MCF7 [10] | MDA-MB-436 [22] | MCF7 [27]
active: all other assays above
